Legend:
[1] = target: T1, Neuronal acetylcholine receptor; alpha4/beta2 (Homo sapiens, UniProt P17787+P43681); assay: Displacement of [3H]cytisine from human alpha4beta2 nAChR expressed in HEK293 cells; assay type: cell-based
[2] = target: T1, Neuronal acetylcholine receptor; alpha4/beta2; assay: Agonist activity at human alpha4beta2 nAChR expressed in HEK293 cells assessed as intracellular calcium level by FLIPR assay; assay type: functional, cell-based
In short: (§1)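 HEK-293 cells stably expressing human α4β2 (subunits cloned from IMR32) were grown in DMEM with 10% FBS at 37 °C and 5% CO2. They were plated on poly-D-lysine for 24 h, then loaded with 2 µM fluo-4/AM for 1.5 h at room temperature. Cells were washed into NMDG Ringer (10 mM CaCl2, pH 7.4) and read by FLIPR at 100 pM–100 µM. Background-subtracted responses were normalized to 100 µM (-)-nicotine, giving pEC50 and maximal efficacy; n = 4-8.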

[3] = target: T1, Neuronal acetylcholine receptor; alpha4/beta2; assay: Intrinsic activity at human alpha4beta2 nAChR expressed in HEK293 cells assessed as intracellular calcium level by FLIPR assay relative to (-)nicotine; assay type: cell-based; in short: as §1

T1 sequence (P17787 whole entry): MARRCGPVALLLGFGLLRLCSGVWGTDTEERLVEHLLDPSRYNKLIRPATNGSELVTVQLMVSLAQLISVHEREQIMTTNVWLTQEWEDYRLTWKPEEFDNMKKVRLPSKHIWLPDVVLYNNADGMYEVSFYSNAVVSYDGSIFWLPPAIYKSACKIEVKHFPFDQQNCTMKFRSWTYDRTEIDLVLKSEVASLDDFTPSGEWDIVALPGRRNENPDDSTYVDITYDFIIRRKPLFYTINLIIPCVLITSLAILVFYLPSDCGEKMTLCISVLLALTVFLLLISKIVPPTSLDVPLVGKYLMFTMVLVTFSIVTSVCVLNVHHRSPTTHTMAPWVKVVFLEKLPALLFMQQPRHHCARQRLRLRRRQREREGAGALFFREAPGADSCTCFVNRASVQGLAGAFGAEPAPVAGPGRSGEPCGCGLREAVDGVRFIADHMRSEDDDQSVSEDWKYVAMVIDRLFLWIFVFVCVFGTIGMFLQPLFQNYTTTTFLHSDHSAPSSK
T1 sequence (P43681 whole entry): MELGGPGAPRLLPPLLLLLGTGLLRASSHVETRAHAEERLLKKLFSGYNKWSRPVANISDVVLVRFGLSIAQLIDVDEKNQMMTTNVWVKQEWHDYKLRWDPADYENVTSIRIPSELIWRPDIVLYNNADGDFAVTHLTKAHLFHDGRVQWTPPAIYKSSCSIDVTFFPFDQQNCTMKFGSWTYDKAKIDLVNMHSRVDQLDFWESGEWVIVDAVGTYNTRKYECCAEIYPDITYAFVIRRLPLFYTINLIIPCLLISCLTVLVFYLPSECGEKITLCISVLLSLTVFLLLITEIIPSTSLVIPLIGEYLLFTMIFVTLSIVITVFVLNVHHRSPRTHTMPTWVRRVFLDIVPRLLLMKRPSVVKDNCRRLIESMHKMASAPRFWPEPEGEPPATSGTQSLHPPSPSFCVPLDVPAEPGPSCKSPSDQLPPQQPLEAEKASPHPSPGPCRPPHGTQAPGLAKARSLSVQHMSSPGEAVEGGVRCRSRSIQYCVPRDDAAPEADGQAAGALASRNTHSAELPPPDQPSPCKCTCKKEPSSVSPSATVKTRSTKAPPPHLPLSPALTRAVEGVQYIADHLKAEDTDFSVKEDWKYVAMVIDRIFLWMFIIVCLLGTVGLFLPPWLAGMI

`COc1cc(N2CCCNCC2)cnc1Cl` gave an IC50 [1] of 0.676 nM, an EC50 [2] of 91.2 nM and an Efficacy [3] of 116%.

For `Brc1ccc(N2CCNCC2)cn1`, the IC50 [1] was 182 nM, the EC50 [2] was 2510 nM and the Efficacy [3] was 129%.

Molecule `COc1cncc(N2CCCNCCC2)c1` has an IC50 [1] of 1 nM, an EC50 [2] of 120 nM and an Efficacy [3] of 89%.

`c1cncc(OC[C@@H]2CCN2)c1` showed an IC50 [1] of 1.51 nM.

Work on `Brc1ccc(N2CCCNCC2)cn1` yielded an IC50 [1] of 1 nM, an EC50 [2] of 64.6 nM and an Efficacy [3] of 88%.

`Cc1ncc(N2CCNCC2)cc1Cl` was tested, and the IC50 [1] was 525 nM, the EC50 [2] was 26900 nM and the Efficacy [3] was 74%.

In the case of `C=COc1cc(N2CCCNCCC2)cnc1Br`, the IC50 [1] is reported as 0.38 nM, the EC50 [2] is reported as 240 nM and the Efficacy [3] is reported as 90%.

In the case of `NC(=O)c1cncc(N2CCCNCC2)c1`, the IC50 [1] is reported as 20 nM, the EC50 [2] is reported as 12900 nM and the Efficacy [3] is reported as 56%.

For `CCOc1cc(N2CCCNCC2)cnc1Br`, the IC50 [1] was 0.871 nM, the EC50 [2] was 257 nM and the Efficacy [3] was 78%.

`c1ccc2ncc(N3CCCNCC3)cc2c1` showed an IC50 [1] of 6.61 nM, an EC50 [2] of 3630 nM and an Efficacy [3] of 33%.

Molecule `Clc1cc(N2CCCNCC2)cnc1Br` has an IC50 [1] of 1.41 nM, an EC50 [2] of 15.1 nM and an Efficacy [3] of 102%.

`COc1ccc(N2CCCNCC2)cn1` gave an IC50 [1] of 170 nM, an EC50 [2] of 11000 nM and an Efficacy [3] of 88%.

In the case of `C=COc1cncc(N2CCCNCC2)c1`, the IC50 [1] is reported as 5.01 nM, the EC50 [2] is reported as 1100 nM and the Efficacy [3] is reported as 61%.

Work on `Clc1cncc(N2CCNCC2)c1` yielded an EC50 [2] of 22900 nM and an Efficacy [3] of 41%.

With `Oc1cncc(N2CCCNCC2)c1` the IC50 [1] was 2.4 nM, the EC50 [2] was 141 nM and the Efficacy [3] was 120%.

`C/C=C\Oc1cncc(N2CCCNCC2)c1` was tested, and the IC50 [1] was 1.29 nM, the EC50 [2] was 2090 nM and the Efficacy [3] was 45%.

`Clc1ncc(N2CCNCC2)cc1Br` gave an IC50 [1] of 229 nM, an EC50 [2] of 7940 nM and an Efficacy [3] of 98%.

`Brc1cncc(N2CCCNCCC2)c1` showed an IC50 [1] of 2.82 nM, an EC50 [2] of 182 nM and an Efficacy [3] of 73%.

For `c1cncc(OC2CCNC2)c1` (stereo not drawn), the IC50 [1] was 100 nM, the EC50 [2] was 28800 nM and the Efficacy [3] was 54%.

Molecule `c1cncc(N2CCCNCC2)c1` has an EC50 [2] of 229 nM and an Efficacy [3] of 94%.

With `Brc1ccc(N2CCCNCCC2)cn1` the IC50 [1] was 0.447 nM, the EC50 [2] was 1.29 nM and the Efficacy [3] was 139%.

`Clc1cncc(N2CCCNCCC2)c1` showed an IC50 [1] of 2 nM, an EC50 [2] of 170 nM and an Efficacy [3] of 103%.

`Oc1cc(N2CCCNCC2)cnc1I` gave an IC50 [1] of 21.9 nM, an EC50 [2] of 479 nM and an Efficacy [3] of 104%.

For `C1=C(c2cccnc2)CC2CCC1N2` (stereo not drawn), the IC50 [1] was 6.76 nM, the EC50 [2] was 1000 nM and the Efficacy [3] was 66%.

`COCCOc1cncc(N2CCCNCC2)c1` gave an IC50 [1] of 2.4 nM, an EC50 [2] of 8710 nM and an Efficacy [3] of 42%.

Molecule `C=COc1cc(N2CCCNCC2)cnc1Br` has an IC50 [1] of 0.646 nM, an EC50 [2] of 110 nM and an Efficacy [3] of 80%.

With `Clc1ncc(N2CCCNCC2)cc1Br` the IC50 [1] was 1.41 nM, the EC50 [2] was 57.5 nM and the Efficacy [3] was 85%.

For `CCSc1ccc(N2CCCNCC2)cn1`, the IC50 [1] was 170 nM, the EC50 [2] was 4470 nM and the Efficacy [3] was 53%.

Molecule `COc1cncc(N2CCCNCC2)c1` has an IC50 [1] of 1.91 nM, an EC50 [2] of 1410 nM and an Efficacy [3] of 66%.

Work on `COc1cncc(C2=CC3CCCC(C2)N3)c1` (stereo not drawn) yielded an IC50 [1] of 3.02 nM, an EC50 [2] of 4370 nM and an Efficacy [3] of 13%.

`C=COc1cncc(N2CCNCC2)c1` was tested, and the IC50 [1] was 191 nM, the EC50 [2] was 7590 nM and the Efficacy [3] was 18%.

`C1=C(c2cccnc2)CC2CCCC1N2` (stereo not drawn) was tested, and the IC50 [1] was 4.47 nM, the EC50 [2] was 1200 nM and the Efficacy [3] was 34%.

With `Clc1cncc(OC2CCCNC2)c1` (stereo not drawn) the IC50 [1] was 240 nM, the EC50 [2] was 1410 nM and the Efficacy [3] was 15%.

Work on `COc1cc(N2CCNCC2)cnc1Br` yielded an EC50 [2] of 17000 nM and an Efficacy [3] of 68%.

`c1cncc(N2CCCNCCC2)c1` was tested, and the IC50 [1] was 0.891 nM, the EC50 [2] was 36.3 nM and the Efficacy [3] was 78%.

`c1cncc(OC2CCCNC2)c1` (stereo not drawn) gave an IC50 [1] of 191 nM, an EC50 [2] of 32400 nM and an Efficacy [3] of 22%.

— ChEMBL document CHEMBL1153405, “Complementary three-dimensional quantitative structure-activity relationship modeling of binding affinity and functional potency: a study on alpha4beta2 nicotinic ligands” (J Med Chem, 2009)
